Experimental data published in ChEMBL document CHEMBL3352550, “Discovery and optimization of 4,5-diarylisoxazoles as potent dual inhibitors of pyruvate dehydrogenase kinase and heat shock protein 90” (J Med Chem, 2014).
Active and inactive are the calls of the source. The rule behind the calls is not given here.

What was measured:
[1] = biological target: T1, [Pyruvate dehydrogenase (acetyl-transferring)] kinase isozyme 1, mitochondrial (Homo sapiens, UniProt Q15118); test: Inhibition of recombinant PDHK1 (unknown origin) expressed in Escherichia coli at 10 uM incubated for 1 hr by ELISA
T1 sequence (Q15118 whole entry): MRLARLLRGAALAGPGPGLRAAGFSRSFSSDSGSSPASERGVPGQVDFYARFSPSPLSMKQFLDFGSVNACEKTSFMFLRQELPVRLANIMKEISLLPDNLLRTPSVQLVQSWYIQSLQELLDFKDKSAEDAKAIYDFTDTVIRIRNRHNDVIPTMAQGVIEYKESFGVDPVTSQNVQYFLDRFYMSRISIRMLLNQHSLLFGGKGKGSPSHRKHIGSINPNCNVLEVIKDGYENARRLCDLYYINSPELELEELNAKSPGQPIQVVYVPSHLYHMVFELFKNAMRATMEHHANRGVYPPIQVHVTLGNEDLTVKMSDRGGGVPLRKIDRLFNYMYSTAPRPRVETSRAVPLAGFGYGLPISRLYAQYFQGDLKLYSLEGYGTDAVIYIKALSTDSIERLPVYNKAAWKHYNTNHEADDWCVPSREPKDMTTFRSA
Summary of the method: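 Recombinant His6-SUMO-PDHK1 was expressed in E. coli and purified on nickel resin. It was used at 0.25 µg/well on immobilized PDHA1 substrate (0.5 µg/well) with 10 µM ATP in 50 mM HEPES, 10 mM MgCl2 and 1 mM EGTA. Compounds were screened at 10 µM and percent inhibition was recorded. Detection used anti-p-PDHA1(S293) for 1 h and HRP secondary antibody for 1 h, then o-phenylenediamine, read at OD490.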

[2] = biological target: T1, [Pyruvate dehydrogenase (acetyl-transferring)] kinase isozyme 1, mitochondrial; test: Inhibition of recombinant PDHK1 (unknown origin) expressed in Escherichia coli incubated for 1 hr by ELISA
[3] = biological target: T2, Heat shock protein HSP90 (Homo sapiens, UniProt P07900+P08238); test: Inhibition of geldanamycin-BODIPY binding to full-length HSP90 (unknown origin) by fluorescence polarization based competition assay; assay type: protein assay
Summary of the method: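 Fluorescence polarization competition using full-length HSP90 and geldanamycin-BODIPY as probe.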

[4] = biological target: T2, Heat shock protein HSP90; test: Inhibition of HSP90 in human NCI-H1299 cells assessed as reduction in AKT protein levels at 10 uM incubated for 12 hrs by immunoblotting method; assay type: cell-based
Summary of the method: (§1)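 NCI-H1299 cells were treated for 12 h and lysed in RIPA buffer with protease inhibitors. Equal protein was loaded per lane, run on a gel and transferred to nitrocellulose. Membranes were blocked in TBST with 3% BSA for 1 h at room temperature, then probed with primary antibody for 2 h and secondary antibody for 1 h, both at room temperature. Bands were detected by ECL.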

[5] = biological target: T2, Heat shock protein HSP90; test: Inhibition of HSP90 in human NCI-H1299 cells assessed as reduction in HER2 protein levels at 10 uM incubated for 12 hrs by immunoblotting method; assay type: cell-based; summary of the method: as §1
[6] = biological target: T2, Heat shock protein HSP90; test: Inhibition of HSP90 in human NCI-H1299 cells assessed as reduction in c-MET protein levels at 10 uM incubated for 12 hrs by immunoblotting method; assay type: cell-based; summary of the method: as §1
[7] = biological target: T2, Heat shock protein HSP90; test: Inhibition of HSP90 in human NCI-H1299 cells assessed as increase in HSP70 protein levels at 10 uM incubated for 12 hrs by immunoblotting method; assay type: cell-based; summary of the method: as §1
[8] = Apparent permeability from apical to basolateral side in human Caco2 cells; conditions: Caco-2
[9] = Apparent permeability from basolateral to apical side in human Caco2 cells; conditions: Caco-2
[10] = Efflux ratio in human Caco2 cells; conditions: Caco-2
[11] = biological target: [Pyruvate dehydrogenase (acetyl-transferring)] kinase isozyme 2, mitochondrial (Homo sapiens, UniProt Q15119); test: Inhibition of recombinant PDHK2 (unknown origin) expressed in Escherichia coli incubated for 1 hr by ELISA
[12] = biological target: [Pyruvate dehydrogenase (acetyl-transferring)] kinase isozyme 3, mitochondrial (Homo sapiens, UniProt Q15120); test: Inhibition of recombinant PDHK3 (unknown origin) expressed in Escherichia coli incubated for 1 hr by ELISA
Chain of [Pyruvate dehydrogenase (acetyl-transferring)] kinase isozyme 3, mitochondrial (Q15120 whole entry): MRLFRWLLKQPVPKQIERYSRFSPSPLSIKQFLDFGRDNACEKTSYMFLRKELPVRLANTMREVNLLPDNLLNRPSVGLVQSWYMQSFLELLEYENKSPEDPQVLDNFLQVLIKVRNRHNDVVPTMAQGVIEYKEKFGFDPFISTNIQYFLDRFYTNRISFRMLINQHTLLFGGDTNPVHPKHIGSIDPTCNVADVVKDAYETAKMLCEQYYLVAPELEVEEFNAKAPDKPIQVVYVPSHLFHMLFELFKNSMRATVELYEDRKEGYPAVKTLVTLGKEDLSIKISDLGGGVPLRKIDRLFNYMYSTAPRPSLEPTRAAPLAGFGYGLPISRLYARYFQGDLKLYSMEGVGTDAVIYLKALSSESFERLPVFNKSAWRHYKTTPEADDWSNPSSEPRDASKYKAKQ

[13] = biological target: [Pyruvate dehydrogenase (acetyl-transferring)] kinase isozyme 4, mitochondrial (Homo sapiens, UniProt Q16654); test: Inhibition of recombinant PDHK4 (unknown origin) expressed in Escherichia coli incubated for 1 hr by ELISA
Chain of [Pyruvate dehydrogenase (acetyl-transferring)] kinase isozyme 4, mitochondrial (Q16654 whole entry): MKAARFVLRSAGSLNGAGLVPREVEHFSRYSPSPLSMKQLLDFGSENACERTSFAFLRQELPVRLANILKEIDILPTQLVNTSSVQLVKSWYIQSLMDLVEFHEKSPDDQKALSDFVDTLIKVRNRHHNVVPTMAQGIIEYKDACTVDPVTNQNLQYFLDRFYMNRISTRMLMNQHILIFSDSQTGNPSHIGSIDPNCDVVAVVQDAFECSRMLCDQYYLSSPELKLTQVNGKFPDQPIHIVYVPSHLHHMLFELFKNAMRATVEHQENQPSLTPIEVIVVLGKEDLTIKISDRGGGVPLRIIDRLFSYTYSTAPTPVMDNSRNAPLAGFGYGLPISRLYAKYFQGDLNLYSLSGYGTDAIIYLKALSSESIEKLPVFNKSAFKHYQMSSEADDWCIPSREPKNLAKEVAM

[14] = tested on: NCI-H1299; test: Reduction in extracellular acidification rate in human NCI-H1299 cells at 10 uM incubated for 12 hrs; assay type: functional, cell-based
Summary of the method: (§2)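 Cells pre-treated with varying concentrations of compound for 12 h, then oxygen consumption rate and extracellular acidification rate measured on an XF96 extracellular flux analyzer; ECAR/OCR ratio calculated from these readings.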

[15] = tested on: NCI-H1299; test: Reduction in oxygen consumption rate in human NCI-H1299 cells at 10 uM incubated for 12 hrs; assay type: functional, cell-based; summary of the method: as §2
[16] = tested on: NCI-H1299; test: Increase in oxygen consumption rate/extracellular acidification rate ratio in human NCI-H1299 cells at 10 uM incubated for 12 hrs; assay type: functional, cell-based
[17] = tested on: NCI-H1299; test: Increase in ROS production in human NCI-H1299 cells at incubated for 12 hrs by DCFH-DA staining based fluorescence assay; assay type: functional, cell-based
Summary of the method: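 Cells loaded with 5 µmol/L DCFH-DA in fresh medium for 30 min after compound treatment, washed with PBS, and intracellular ROS read as fluorescence intensity by flow cytometry.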

[18] = tested on: NCI-H1299; test: Antiproliferative activity against human NCI-H1299 cells after 72 hrs by CCK8 assay; assay type: functional, cell-based
Summary of the method: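 NCI-H1299 cells seeded at 3000 per well; test compound at a range of concentrations added the next day, vehicle DMSO as control; proliferation read by CCK8 kit after 72 h; IC50 derived from dose–response.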

[19] = biological target: T1, [Pyruvate dehydrogenase (acetyl-transferring)] kinase isozyme 1, mitochondrial; conditions: NCI-H1299, 10 uM

Q: For `COc1ccccc1N1CCN(C(=O)/C=C/c2noc(-c3cc(Cl)c(O)cc3O)c2-c2ccc(O)cc2)CC1`, which inhibition [1] is on record?
A: > 50%

Q: And the IC50 [2]?
A: 604 nM

Q: And the IC50 [3]?
A: 512 nM

Q: What about the inhibition [4] of the same molecule?
A: Active

Q: And the inhibition [5]?
A: Active

Q: And the inhibition [6]?
A: Active

Q: What about the inhibition [7] of the same molecule?
A: Active

Q: And the Papp A→B [8]?
A: 11.2 ×10⁻⁶ cm/s

Q: And the Papp B→A [9]?
A: 15.5 ×10⁻⁶ cm/s

Q: And the efflux ratio [10]?
A: 1.38

Q: And the IC50 [11]?
A: 1130 nM

Q: What about the IC50 [12] of the same molecule?
A: 5340 nM

Q: What about the IC50 [13] of the same molecule?
A: 1740 nM

Q: And the inhibition [14]?
A: Active

Q: What about the inhibition [15] of the same molecule?
A: Active

Q: And the Activity [16]?
A: Active

Q: And the Activity [17]?
A: Active

Q: And the inhibition [18]?
A: Dose-dependent effect

Q: What about the IC50 ([18]; NCI-H1299, 72 h) of the same molecule?
A: 9210 nM

Q: What about the inhibition [19] of the same molecule?
A: Active
